This note sets out measurements from ChEMBL document CHEMBL1124542, “Cholecystokinin antagonists. Synthesis and biological evaluation of 3-substituted benzolactams” (J Med Chem, 1989).

For one test, the system named is Mus musculus. As to the kind of experiment: Dose rquired to inhibit CCK-induced gastric emptying in mice p.o. In kind it is functional. The following applies: Stomach, po. In short, it runs like this:
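Antagonism of CCK-8-induced inhibition of gastric emptying, with gastric emptying followed using a charcoal meal. Test agents were given orally, and the ED50 was taken as the oral dose (mg/kg) that antagonized the CCK-8 effect.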
Turning to `CC(C)(C)OC(=O)CN1C(=O)[C@H](NC(=O)c2ccc3ccccc3c2)CCc2ccccc21`, it took a dose of 6.8 mg/kg to reach the 50% effect level (ED50).
The same measure, in the same setting: as for `CC(C)(C)OC(=O)CN1C(=O)C(NC(=O)c2cc3ccccc3[nH]2)CCc2ccccc21` (configuration not stated), the figure is 2.6 mg/kg; as for `CN1C(=O)[C@@H](NC(=O)c2cc3ccccc3[nH]2)N=C(c2ccccc2)c2ccccc21` [DEVAZEPIDE], 0.04 mg/kg.

A further test deals with T1, Cholecystokinin receptor (Rattus norvegicus, UniProt P30551+P30553).
T1 sequence (P30551 whole entry): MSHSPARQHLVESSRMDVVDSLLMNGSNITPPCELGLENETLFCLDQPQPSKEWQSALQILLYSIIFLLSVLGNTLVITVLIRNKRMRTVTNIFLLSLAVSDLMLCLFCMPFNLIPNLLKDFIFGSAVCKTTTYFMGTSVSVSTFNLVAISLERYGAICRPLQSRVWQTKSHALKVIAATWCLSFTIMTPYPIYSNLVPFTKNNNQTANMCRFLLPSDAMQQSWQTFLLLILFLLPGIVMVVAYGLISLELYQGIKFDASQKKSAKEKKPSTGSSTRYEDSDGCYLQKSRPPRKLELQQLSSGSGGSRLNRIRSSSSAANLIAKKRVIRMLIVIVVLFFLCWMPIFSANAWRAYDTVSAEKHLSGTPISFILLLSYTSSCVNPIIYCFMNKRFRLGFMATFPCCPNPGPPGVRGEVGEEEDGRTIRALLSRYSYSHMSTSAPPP
T1 sequence (P30553 whole entry): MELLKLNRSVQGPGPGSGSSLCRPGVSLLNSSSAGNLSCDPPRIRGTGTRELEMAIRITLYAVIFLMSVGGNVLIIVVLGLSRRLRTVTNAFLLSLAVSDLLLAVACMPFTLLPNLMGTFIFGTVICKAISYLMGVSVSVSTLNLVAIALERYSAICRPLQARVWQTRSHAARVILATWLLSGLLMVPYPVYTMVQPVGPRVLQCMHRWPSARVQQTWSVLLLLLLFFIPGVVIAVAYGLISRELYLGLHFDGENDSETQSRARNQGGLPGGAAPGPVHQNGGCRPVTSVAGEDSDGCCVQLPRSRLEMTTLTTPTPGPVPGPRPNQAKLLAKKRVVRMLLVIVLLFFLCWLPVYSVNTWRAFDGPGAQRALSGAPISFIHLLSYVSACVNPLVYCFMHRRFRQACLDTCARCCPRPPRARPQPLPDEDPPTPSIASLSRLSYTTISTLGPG
As to the kind of experiment: Half-maximal inhibition of binding of [125I]CCK-8 to Cholecystokinin receptor in rat pancreatic tissue.
Conditions: not given
`CC(C)(C)OC(=O)CN1C(=O)C(NC(=O)c2ccccc2)CCc2ccccc21` (configuration not stated): the IC50 was 2.1 µM. That is a single-digit micromolar value.
`CC(C)(C)OC(=O)CN1C(=O)C(NCc2ccc3ccccc3c2)CCc2ccccc21` (configuration not stated) returned an IC50 of 0.004 µM.
The same measure, in the same setting: under `O=C(O)CN1C(=O)C(NC(=O)c2ccc3ccccc3c2)CCc2ccccc21` (configuration not stated) stands 2.3 µM; under `CC(C)(C)OC(=O)CN1C(=O)C(NC(=O)c2ccc3ccccc3c2)CCc2ccccc21` (configuration not stated), 0.0075 µM.
Same read-out and setting: under `CC(C)(C)OC(=O)CN1C(=O)C(NC(=O)Cc2ccc3ccccc3c2)CCc2ccccc21` (configuration not stated) stands 2.7 µM.
As to `CN(C)c1ccc(C(=O)NC2CCc3ccccc3N(CC(=O)OC(C)(C)C)C2=O)cc1` (configuration not stated), the IC50 is 50 µM.
Same read-out and setting: under `CN1C(=O)C(NC(=O)c2ccc3ccccc3c2)CCc2ccccc21` (configuration not stated) stands 6.8 µM.

The next test has as its target T1, Cholecystokinin receptor. The test is described as follows: Inhibition of [125I]-CCK-8 binding to CCK receptors in rat pancreatic tissue.
Conditions: not given
The compound `CC(C)(C)OC(=O)CN1C(=O)[C@H](NC(=O)c2cc3ccccc3[nH]2)CCc2ccccc21` showed an IC50 of 0.003 µM.
On the same count and under the same terms, under `CC(C)(C)OC(=O)CN1C(=O)[C@H](NC(=O)c2ccc3ccccc3c2)CCc2ccccc21` stands 0.0042 µM.
Same read-out and setting: as for `CC(C)(C)OC(=O)CN1C(=O)[C@@H](NC(=O)c2cc3ccccc3[nH]2)CCc2ccccc21`, the figure is 0.2 µM; as for `CC(C)(C)OC(=O)CN1C(=O)C(NC(=O)c2ccc(Cl)cc2)CCc2ccccc21` (configuration not stated), 0.13 µM.
On the same count and under the same terms, under `CCOC(=O)CN1C(=O)C(NC(=O)c2cc3ccccc3[nH]2)CCc2ccccc21` (configuration not stated) stands 0.11 µM; under `CC(C)(C)OC(=O)CN1C(=O)C(N)CCc2ccccc21` (configuration not stated), 100 µM; under `CC(C)(C)OC(=O)CN1C(=O)C(NC(=O)c2ccc(Cl)c(Cl)c2)CCc2ccccc21` (configuration not stated), 0.028 µM.
As for `CC(C)(C)OC(=O)CN1C(=O)C(NC(=O)c2cc3ccccc3[nH]2)Cc2ccccc21` (configuration not stated), the half-maximal inhibitory concentration (IC50) was 0.2 µM.
On the same count and under the same terms, under `CC(C)(C)OC(=O)CN1C(=O)C(NC(=O)c2cc3ccccc3[nH]2)CCCc2ccccc21` (configuration not stated) stands 0.06 µM; under `CC(C)(C)OC(=O)CN1C(=O)C(NC(=O)CCc2c[nH]c3ccccc23)CCc2ccccc21` (configuration not stated), 2 µM; under `CC(C)(C)OC(=O)CN1C(=O)C(NC(=O)c2cc3ccccc3[nH]2)CCc2ccccc21` (configuration not stated), 0.007 µM.
On the same count and under the same terms, as for `O=C(NC1CCc2ccccc2N(Cc2ccccc2)C1=O)c1cc2ccccc2[nH]1` (configuration not stated), the figure is 0.035 µM.

By ED50 is commonly meant the dose at which the effect has come halfway, by size or by number of responders. Low readings indicate an effect at a small dose, high ones a need for a large dose. By IC50 is commonly meant the point on the concentration scale where inhibition reaches its midpoint.
